# Data from ChEMBL document CHEMBL4024783, “Alkylated Piperazines and Piperazine-Azole Hybrids as Antifungal Agents” (J Med Chem, 2018).
# The source made the active and inactive calls. No cut-off for these calls is given here.
# Assays:
# [1] = system: BEAS-2B; assay: Cytotoxicity against human BEAS2B cells at 7.8 ug/mL after 24 hrs by resazurin-based fluorescence assay; format: cell-based
# Outline: (§1)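 Cells grown in DMEM with 10% FBS at 37 °C, 5% CO2, and seeded at 10000 (HEK-293) or 3000 (BEAS-2B, A549) per well. After 16 h, exposed 24 h to 0.13–31 µg/mL final in medium with 0.1–0.4% DMSO. Resazurin added for 6–10 h; fluorescence read at 560/590 nm and survival normalized to DMSO control after background subtraction. Triton X-100 12.5% v/v positive control; duplicate.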
# [2] = system: A549; assay: Cytotoxicity against human A549 cells up to 7.8 ug/mL after 24 hrs by resazurin based fluorescence assay; format: cell-based; details: a549, 24 h; outline: as §1
# [3] = system: Candida albicans; assay: Antifungal activity against Candida albicans ATCC 64124 after 48 hrs by broth dilution method; format: functional; details: Candida albicans, ATCC 64124, 48 h
# Outline: (§2)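 CLSI M27-A3 broth microdilution with minor modifications. Overnight YPD culture grown at 35 °C, 200 rpm, adjusted to OD600 0.12, diluted in RPMI 1640 buffered to pH 7.0 with 0.165 M MOPS to a final 1–2 × 10^3 CFU/mL. Test compounds at 0.015–31.3 µg/mL, 48 h at 35 °C, DMSO <1.25%. […] Triplicate.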
# [4] = system: HEK293; assay: Cytotoxicity against HEK293 cells at 7.8 ug/mL after 24 hrs by resazurin-based fluorescence assay; format: cell-based; details: human, hek293, 24 h; outline: as §1
# [5] = Solubility of the compound in DMSO; format: physicochemical
# [6] = system: Candida parapsilosis; assay: Antifungal activity against Candida parapsilosis ATCC 22019 after 48 hrs by broth dilution method; format: functional; details: Lodderomyces parapsilosis, ATCC 22019, 48 h
# [7] = system: Candida parapsilosis; assay: Fungistatic activity against Candida parapsilosis ATCC 22019 up to 8 times MIC incubated for 24 hrs by time kill assay; format: functional
# Outline: (§3)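 Overnight YPD cultures were diluted in RPMI 1640 to OD600 0.12–0.13; initial inoculum 1–4 × 10^5 CFU/mL. […] Shaken at 200 rpm, 35 °C, for 24 h, sampling at 0, 3, 6, 9, 12 and 24 h. Serial dilutions were plated on PDA and CFU counted; detection limit 100 CFU/mL; duplicate.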
# [8] = system: Candida albicans; assay: Antifungal activity against itraconazole and fluconazole susceptible Candida albicans ATCC MYA-2310 after 48 hrs by broth dilution method; format: functional; details: Candida albicans, ATCC MYA-2310, 48 h
# [9] = system: Aspergillus nidulans; assay: Antifungal activity against Aspergillus nidulans ATCC 38163 after 48 hrs in the presence of 10% FBS by broth dilution method; format: functional; details: ATCC 38163, 48 h
# [10] = system: Candida albicans; assay: Fungicidal activity against Candida albicans ATCC 10231 at 4 times MIC incubated for 24 hrs by time kill assay; format: functional; outline: as §3
# [11] = system: Candida albicans; assay: Antifungal activity against itraconazole and fluconazole resistant Candida albicans ATCC 90819 after 48 hrs by broth dilution method; format: functional; details: Candida albicans, ATCC 90819, 48 h; outline: as §2
# [12] = system: Candida albicans; assay: Antifungal activity against Candida albicans ATCC 10231 after 48 hrs in the presence of 10% FBS by broth dilution method; format: functional; details: ATCC 10231, 48 h
# [13] = system: Candida albicans; assay: Antifungal activity against Candida albicans ATCC 10231 after 48 hrs by broth dilution method; format: functional; details: ATCC 10231, 48 h
# [14] = system: Candida parapsilosis; assay: Antifungal activity against Candida parapsilosis ATCC 22019 after 48 hrs in the presence of 10% FBS by broth dilution method; format: functional; details: Lodderomyces parapsilosis, ATCC 22019, 48 h
# [15] = system: Candida albicans; assay: Antifungal activity against Candida albicans ATCC 10231 at 3.9 ug/mL incubated for 1 hr by propidium iodide staining-based fluorescence microscopic method; format: functional
# Outline: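 C. albicans ATCC 10231 from an overnight YPD culture (35 °C, 200 rpm) was transferred into RPMI 1640 and exposed to drug. Membrane integrity was assessed by uptake of propidium iodide under fluorescence microscopy.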
# [16] = system: Candida albicans; assay: Antifungal activity against itraconazole and fluconazole resistant Candida albicans ATCC MYA-1237 after 48 hrs by broth dilution method; format: functional; details: Candida albicans, ATCC MYA-1237, 48 h; outline: as §2
# [17] = system: Candida albicans; assay: Inhibition of 14alpha-demethylase in Candida albicans ATCC 10231 assessed as total sterol levels at […] by GC-MS analysis; parameters: scale not given: the % may be the effect or the level left
# [18] = system: Candida albicans; assay: Inhibition of 14alpha-demethylase in Candida albicans ATCC 10231 assessed as 14alpha-methyl ergosta-8,24(28)-dien-3beta,6alpha-diol levels at […] by GC-MS analysis; parameters: scale not given: the % may be the effect or the level left
# [19] = system: Pichia kudriavzevii; assay: Antifungal activity against Candida krusei ATCC 6258 after 48 hrs by broth dilution method; format: functional; details: Pichia kudriavzevii, ATCC 6258, 48 h
# Outline: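 Yeasts tested per CLSI M27-A3 with minor changes. An overnight YPD culture (35 °C, 200 rpm) was adjusted to OD600 0.12 and diluted in MOPS-buffered RPMI 1640 (pH 7.0) to a final 1–2 × 10^3 CFU/mL. Compounds 0.015–31.3 µg/mL, DMSO <1.25%.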
# [20] = system: Candida albicans; assay: Inhibition of 14alpha-demethylase in Candida albicans ATCC 10231 assessed as ergosterol levels at […] by GC-MS analysis; parameters: scale not given: the % may be the effect or the level left
# [21] = system: Candida albicans; assay: Inhibition of 14alpha-demethylase in Candida albicans ATCC 10231 assessed as lanosterol levels at […] by GC-MS analysis; parameters: scale not given: the % may be the effect or the level left
# [22] = system: Candida albicans; assay: Antibiofilm activity against voriconazole resistant Candida albicans ATCC 64124 sessile cells incubated for 24 hrs by XTT reduction assay; format: functional; details: ATCC 64124, 24 h
# Outline: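 Strain B grown overnight in YPD broth at 35 °C, diluted to OD600 0.1 (~10^6 CFU/mL), then grown statically for 24 h at 37 °C to form biofilm. Washed with PBS, then drug in RPMI 1640 at 0.12–62.5 µg/mL for 24 h at 37 °C. Read-out: XTT 0.5 mg/mL with menadione 1 µM, 2 h, A490. SMIC50/SMIC80 are 50%/80% decreases versus drug-free biofilm. Duplicate.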
# [23] = system: Candida albicans; assay: Antifungal activity against itraconazole and fluconazole resistant Candida albicans ATCC MYA-1003 after 48 hrs by broth dilution method; format: functional; details: Candida albicans, ATCC MYA-1003, 48 h; outline: as §2
# [24] = system: Nakaseomyces glabratus; assay: Antifungal activity against Candida glabrata ATCC 2001 after 48 hrs by broth dilution method; format: functional, CBS 138; details: Nakaseomyces glabratus, CBS 138, 48 h
# [25] = Aqueous solubility of the compound; format: physicochemical; details: buffer
# [26] = system: Candida albicans; assay: Inhibition of 14alpha-demethylase in Candida albicans ATCC 10231 assessed as eburicol levels at […] by GC-MS analysis; parameters: scale not given: the % may be the effect or the level left
# [27] = system: Aspergillus flavus; assay: Antifungal activity against Aspergillus flavus ATCC MYA-3631 after 48 hrs by broth dilution method; format: functional; details: ATCC MYA-3631, 48 h
# [28] = system: Aspergillus nidulans; assay: Antifungal activity against Aspergillus nidulans ATCC 38163 after 48 hrs by broth dilution method; format: functional; details: Aspergillus nidulans, ATCC 38163, 48 h
# Outline: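 A. nidulans run per CLSI M38-A2. PDA spores were filtered through glass wool and counted by hemocytometer. Test range 0.03–31.3 µg/mL in MOPS-buffered RPMI 1640 (pH 7.0), final 5 × 10^5 CFU/mL.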
# [29] = system: Aspergillus terreus; assay: Antifungal activity against Aspergillus terreus ATCC MYA-3633 after 48 hrs by broth dilution method; format: functional; details: Aspergillus terreus, ATCC MYA-3633, 48 h
# Outline: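 Molds tested per CLSI M38-A2. Spores were harvested from sporulating PDA cultures by filtering through glass wool and counted on a hemocytometer. Serial dilutions (0.03–31.3 µg/mL) were made in RPMI 1640 buffered to pH 7.0 with 0.165 M MOPS, final inoculum 5 × 10^5 CFU/mL.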
compound,measurement,setting,value
CCCCCCCCCCN1CCN(CC(O)(Cn2cncn2)c2ccc(F)cc2F)CC1 (stereo not given),Activity,[1],Toxic
same,Activity,[2],Non-Toxic
same,MIC,[3],8.4 µM
same,Activity,[4],Toxic
same,solubility,[5],Soluble
same,MIC,[6],0.03 µM
same,Activity,[7],Active
same,MIC,[8],16.8 µM
same,MIC,[9],0.975 µg/mL
same,Activity,[10],Active
same,MIC,[11],8.4 µM
same,MIC,[12],0.975 µg/mL
same,MIC,[13],2.1 µM
same,MIC,[14],0.06 µg/mL
same,Activity,[15],inactive
same,MIC,[16],16.8 µM
same,Activity,[17],2.8 to 14.4%
same,Activity,[18],15.4%
same,MIC,[19],4.2 µM
same,Activity,[20],30.1%
same,Activity,[21],33.4%
same,MIC50,[22],15.6 µg/mL
same,MIC80,[22],62.5 µg/mL
same,MIC,[23],8.4 µM
same,MIC,[24],> 67.5 µM
same,solubility,[25],Soluble
same,Activity,[26],1.25%
same,MIC,[27],0.5 µM
same,MIC,[28],2.1 µM
same,MIC,[29],2.1 µM
